The source made the active and inactive calls. The rule behind the calls is not given here.
How the values were obtained:
Schistosoma mansoni [1] = assay: Antischistosomal activity against Schistosoma mansoni assessed as worm death at 20 ug/ml after 72 hrs; format: functional, organism-based
In short: (§1)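 Adult S. mansoni (Liberian strain, 49-day-old) were held two males and two females per well, in duplicate, in Hanks' balanced salt solution with 20% calf serum, 300 IU/ml penicillin and 300 μg/ml streptomycin. Drug was given at 20 μg/ml final from a 1 mg/ml stock in 60% DMSO; solvent control was 1.2% DMSO. Incubation was at 37°C in 5% CO2. Worms were scored under a dissecting microscope at 24, 48 and 72 h for death, motor activity and tegument.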

Schistosoma mansoni [2] = assay: Antischistosomal activity against NMRI mouse adult Schistosoma mansoni infection model assessed as reduction of female worm burden at 400 mg/kg, po after 28 days; format: functional; design: scale not given: the % may be the effect or the level left
In short: (§2)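 Mice with a Liberian-strain S. mansoni infection were dosed at 49 days postinfection with a single oral dose of compound suspended in 7% Tween 80/3% ethanol. Groups held 3–5 animals, with untreated controls. At 28 days posttreatment, animals were killed by bleeding. Worms in liver and mesenteric veins were removed, sexed and counted. Reductions were calculated against controls and tested by Kruskal-Wallis.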

Schistosoma mansoni [3] = assay: Antischistosomal activity against NMRI mouse juvenile Schistosoma mansoni infection model assessed as reduction of total worm burden at 200 mg/kg, po after 28 days; format: functional; design: scale not given: the % may be the effect or the level left
In short: (§3)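 Juvenile-infection model: mice carrying Liberian-strain S. mansoni got one oral dose at day 21 postinfection, as a suspension in 7% Tween 80/3% ethanol. There were 3–5 per group, plus untreated controls. Necropsy by exsanguination followed 28 days after treatment. Liver and mesenteric-vein worms were collected, sexed and counted. Total and female burden reductions were calculated versus controls, with Kruskal-Wallis testing.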

Schistosoma mansoni [4] = assay: Antischistosomal activity against NMRI mouse adult Schistosoma mansoni infection model assessed as reduction of total worm burden at 400 mg/kg, po after 28 days; format: functional; design: scale not given: the % may be the effect or the level left; in short: as §2
Schistosoma mansoni [5] = assay: Tegumental alteration in Schistosoma mansoni at 20 ug/ml after 72 hrs; format: functional, organism-based; in short: as §1
Mus musculus = assay: Toxicity in NMRI mouse with adult Schistosoma mansoni infection at 400 mg/kg, po after 48 to 96 hrs; format: organism-based; design: dose 400 mg/kg, route oral; settings: in vivo
In short: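 Mice carrying a 49-day S. mansoni (Liberian strain) infection were given a single oral 400 mg/kg dose as a suspension in 7% Tween 80/3% ethanol. Deaths occurring 48–96 h after treatment were recorded.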

Schistosoma mansoni [6] = assay: Antischistosomal activity against NMRI mouse juvenile Schistosoma mansoni infection model assessed as reduction of female worm burden at 200 mg/kg, po after 28 days; format: functional; design: scale not given: the % may be the effect or the level left; in short: as §3
Schistosoma mansoni [7] = assay: Antischistosomal activity against NMRI mouse juvenile Schistosoma mansoni infection model assessed as number of cured mouse at 200 mg/kg, po after 28 days; format: functional, organism-based; design: dose 200 mg/kg; in short: as §3
Schistosoma mansoni [8] = assay: Antischistosomal activity against Schistosoma mansoni assessed as worm death at 20 ug/ml after 24 hrs; format: functional, organism-based; in short: as §1
Schistosoma mansoni [9] = assay: Reduction of motor activity of Schistosoma mansoni at 20 ug/ml after 72 hrs; format: functional, organism-based; in short: as §1
Schistosoma mansoni [10] = assay: Antischistosomal activity against Syrian golden hamster juvenile Schistosoma mansoni infection model assessed as reduction of female worm burden at 200 mg/kg, po after 28 days; format: functional; design: scale not given: the % may be the effect or the level left
In short: (§4)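 Hamsters infected with Liberian-strain S. mansoni were treated once orally at 21 days (juvenile lines) or 49 days (adult lines) postinfection. Doses were 50, 100 or 200 mg/kg, in 7% Tween 80/3% ethanol suspension. Groups had 3–4 animals, with untreated controls. After 28 days, animals were bled out. Worms from liver and mesenteric veins were sexed and counted, and cures and burden reductions versus controls were recorded (Kruskal-Wallis).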

Schistosoma mansoni [11] = assay: Antischistosomal activity against Syrian golden hamster juvenile Schistosoma mansoni infection model assessed as number of cured mouse at 50 mg/kg, po after 28 days; format: functional, organism-based; design: dose 50 mg/kg; in short: as §4
Schistosoma mansoni [12] = assay: Antischistosomal activity against Syrian golden hamster adult Schistosoma mansoni infection model assessed as reduction of female worm burden at 100 mg/kg, po after 28 days; format: functional; design: scale not given: the % may be the effect or the level left; in short: as §4
Schistosoma mansoni [13] = assay: Antischistosomal activity against Syrian golden hamster adult Schistosoma mansoni infection model assessed as reduction of female worm burden at 200 mg/kg, po after 28 days; format: functional; design: scale not given: the % may be the effect or the level left; in short: as §4
Schistosoma mansoni [14] = assay: Antischistosomal activity against Syrian golden hamster adult Schistosoma mansoni infection model assessed as number of cured mouse at 100 mg/kg, po after 28 days; format: functional, organism-based; design: dose 100 mg/kg; in short: as §4
Schistosoma mansoni [15] = assay: Antischistosomal activity against Syrian golden hamster juvenile Schistosoma mansoni infection model assessed as reduction of female worm burden at 50 mg/kg, po after 28 days; format: functional; design: scale not given: the % may be the effect or the level left; in short: as §4
Schistosoma mansoni [16] = assay: Antischistosomal activity against Syrian golden hamster juvenile Schistosoma mansoni infection model assessed as reduction of total worm burden at 200 mg/kg, po after 28 days; format: functional; design: scale not given: the % may be the effect or the level left; in short: as §4
Schistosoma mansoni [17] = assay: Antischistosomal activity against Syrian golden hamster juvenile Schistosoma mansoni infection model assessed as reduction of female worm burden at 100 mg/kg, po after 28 days; format: functional; design: scale not given: the % may be the effect or the level left; in short: as §4
Schistosoma mansoni [18] = assay: Antischistosomal activity against Syrian golden hamster adult Schistosoma mansoni infection model assessed as reduction of total worm burden at 100 mg/kg, po after 28 days; format: functional; design: scale not given: the % may be the effect or the level left; in short: as §4
Schistosoma mansoni [19] = assay: Antischistosomal activity against Syrian golden hamster juvenile Schistosoma mansoni infection model assessed as reduction of total worm burden at 100 mg/kg, po after 28 days; format: functional; design: scale not given: the % may be the effect or the level left; in short: as §4
Schistosoma mansoni [20] = assay: Antischistosomal activity against Syrian golden hamster adult Schistosoma mansoni infection model assessed as reduction of total worm burden at 50 mg/kg, po after 28 days; format: functional; design: scale not given: the % may be the effect or the level left; in short: as §4
Schistosoma mansoni [21] = assay: Antischistosomal activity against Syrian golden hamster adult Schistosoma mansoni infection model assessed as number of cured mouse at 50 mg/kg, po after 28 days; format: functional, organism-based; design: dose 50 mg/kg; in short: as §4
Schistosoma mansoni [22] = assay: Antischistosomal activity against NMRI mouse adult Schistosoma mansoni infection model assessed as number of cured mouse at 400 mg/kg, po after 28 days; format: functional, organism-based; design: dose 400 mg/kg; in short: as §2
Schistosoma mansoni [23] = assay: Antischistosomal activity against Syrian golden hamster adult Schistosoma mansoni infection model assessed as reduction of female worm burden at 50 mg/kg, po after 28 days; format: functional; design: scale not given: the % may be the effect or the level left; in short: as §4
Schistosoma mansoni [24] = assay: Antischistosomal activity against Syrian golden hamster adult Schistosoma mansoni infection model assessed as number of cured mouse at 200 mg/kg, po after 28 days; format: functional, organism-based; design: dose 200 mg/kg; in short: as §4
Schistosoma mansoni [25] = assay: Antischistosomal activity against Syrian golden hamster juvenile Schistosoma mansoni infection model assessed as reduction of total worm burden at 50 mg/kg, po after 28 days; format: functional; design: scale not given: the % may be the effect or the level left; in short: as §4
Schistosoma mansoni [26] = assay: Antischistosomal activity against Syrian golden hamster juvenile Schistosoma mansoni infection model assessed as number of cured mouse at 100 mg/kg, po after 28 days; format: functional, organism-based; design: dose 100 mg/kg; in short: as §4

NC[C@H]1CC[C@]2(CC1)OOC1(O2)C2CC3CC(C2)CC1C3 (stereo partly drawn)
Activity (Schistosoma mansoni [1]): Active
Activity (Schistosoma mansoni [2]): 25%
Activity (Schistosoma mansoni [3]): 85%
Activity (Schistosoma mansoni [4]): 16.6%
Activity (Schistosoma mansoni [5]): Active
Activity (Mus musculus): Toxic
Activity (Schistosoma mansoni [6]): 83.7%
Activity (Schistosoma mansoni [7]): inactive
Activity (Schistosoma mansoni [8]): inactive
Activity (Schistosoma mansoni [9]): inactive

C1CCC2(CC1)COC1(OO2)C2CC3CC(C2)CC1C3 (stereo not drawn)
Activity (Schistosoma mansoni [3]): 5.4%
Activity (Schistosoma mansoni [6]): 3.9%
Activity (Schistosoma mansoni [7]): inactive

Oc1ccc([C@H]2CC[C@]3(CC2)OO[C@]2(O3)C3CC4CC(C3)CC2C4)cc1
Activity (Schistosoma mansoni [10]): 86.4%
Activity (Schistosoma mansoni [11]): inactive
Activity (Schistosoma mansoni [2]): 64.9%
Activity (Schistosoma mansoni [12]): 41.2%
Activity (Schistosoma mansoni [13]): 69.7%
Activity (Schistosoma mansoni [3]): 95.4%
Activity (Schistosoma mansoni [14]): inactive
Activity (Schistosoma mansoni [15]): 78.7%
Activity (Schistosoma mansoni [16]): 86.5%
Activity (Schistosoma mansoni [17]): 80.5%
Activity (Schistosoma mansoni [4]): 52.2%
Activity (Schistosoma mansoni [18]): 52.4%
Activity (Schistosoma mansoni [19]): 84%
Activity (Schistosoma mansoni [20]): 46.6%
Activity (Schistosoma mansoni [6]): 96.2%
Activity (Schistosoma mansoni [21]): inactive
Activity (Schistosoma mansoni [22]): inactive
Activity (Schistosoma mansoni [7]): inactive
Activity (Schistosoma mansoni [23]): 36.7%
Activity (Schistosoma mansoni [24]): inactive
Activity (Schistosoma mansoni [25]): 82.7%
Activity (Schistosoma mansoni [26]): inactive

C1CCC2(CC1)COC1(CCCCC1)OO2
Activity (Schistosoma mansoni [3]): 0%
Activity (Schistosoma mansoni [6]): 0%
Activity (Schistosoma mansoni [7]): inactive
